# Source: PubChem (several laboratories)
# Phagocytosis inh: macrophage phagocytosis inhibition; J774A.1 macrophage IgG-bead phagocytosis, imaging; inhibition, % at 5 µM; actives 0.07% (n = 110,000);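 active = inhibition above the mean of the plate negative controls plus 5 SD, cut at about 13% in these data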;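 also: phagocytic index as fraction of beads internalized from green versus red external bead signal; plate controls were DMSO negative control for no effect and cytochalasin-D positive control for full effect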
# RAM network inh: blocks the yeast RAM network; AID 868; actives 1.8% (n = 190,000); S. cerevisiae dse1pr::URA3 reporter, 5-FOA growth OD615, 2 d; analog-sensitive cbk1-as2 kinase mutant strain; inhibition, % at 50 µM;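 active = inhibition above a set limit, 3 SD over mean compound inhibition, cut at about 8.4% in these data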;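 also: 0% = DMSO-only wells with no growth and 100% = 10 µM 1-NA-PP1 full growth; inhibition rescues growth on 5-FOA so higher OD means more RAM inhibition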
# Measles CPE: protection of cells from measles virus; AID 841; Measles virus-infected cells, CPE protection, absorbance; actives 1.5% (n = 140,000); protection (pct of control), % at 4 µM; in the data active = protection mostly above about 24%, no sharp cut-off; inactive = mostly below about 26%
# BB579 growth dn: yeast BB579 growth reduction in restrictive medium; S. cerevisiae BB579 growth, OD615, 48 h; inhibition, % at 10 µM; actives 0.51% (n = 140,000);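 active = inhibition above a set limit, 3 SD over the mean compound inhibition, cut at about 44% in these data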
#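 Assay system: S. cerevisiae DeaD strain BB579 yeast. Medium: CSMM-D restrictive synthetic medium containing dextrose (glucose). Times: 4 h cell preincubation, 48 h compound exposure, 30 °C humidified. Signal: OD615 turbidity measurement. Benchmarks: positive control amphotericin B 10 µg/mL.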
# Yeast lifespan up: yeast lifespan extension; S. cerevisiae growth with nicotinamide, OD615; deaD strain in restrictive glucose medium; inhibition of the nicotinamide effect, % at 10 µM; actives 0.68% (n = 130,000);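 active = inhibition above a set limit, placed 3 SD over the median of all compounds, cut at about 26% in these data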;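 also: 0% = nicotinamide-treated wells and 100% = cells grown without nicotinamide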
#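 Test system – modified budding yeast, DeaD strain · Compound – single dose 10 µM compound, 0.25% DMSO · Times – culture preincubation 4 h, compound exposure 48 h, both 30 °C · Detection – optical density (absorbance) at 615 nm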
# Starred values were filed as active, the others as inactive; . = no result given; [ ] = remark or other dose. An excerpt weighted towards active compounds, which were near 3.6% of everything screened.
SMILES,Phagocytosis inh,RAM network inh,Measles CPE,BB579 growth dn,Yeast lifespan up
CCN(CC)S(=O)(=O)c1ccc(N2CCOCC2)c(NC(=O)CC23CC4CC(CC(Br)(C4)C2)C3)c1,-7.1,4.9,3.0,-8.8,-8.0
CCN(Cc1ccccc1)C(c1cccs1)c1nnnn1C1CCCCC1 (stereo not given),0.4,9.3*,2.0,-11.2,-1.3
O=C(COC(=O)c1ccccc1Nc1ccccc1)NCc1ccccc1,-14.9,2.6,9.3,-17.6,8.2
Cc1cccc(NC(=S)N(C)C2(c3ccccc3Cl)CCCCC2=O)c1 (stereo not given),33.0*[artifact],-0.4,1.3,-48.2,-12.0
Cc1cc([N+](=O)[O-])ccc1-c1ccc(C2Nc3ccccc3C(=O)N2O)o1 (stereo not given),.,0.5,4.3,50.2*,-13.8
COc1cccc(C2C3=C(N=c4s/c(=C\c5ccccc5O)c(=O)n42)c2ccccc2CC3)c1OC (stereo not given),.,5.6,.,.,.
COCCn1c(-c2ccccc2Cl)nc2c(c(=O)c3ccccc3n2C)c1=O,-11.9,1.3,9.3,-40.9,-0.8
COc1ccc(-c2c(C)n([O-])c(C)c(-c3ccccc3)[n+]2=O)cc1OC,-4.1,0.5,88.9*,-33.9,-5.1
Cn1nnc2cc(C(=O)N3CCN(c4ccccc4)CC3)ccc21,.,0.7,43.1*,-99.2,-12.7
Cc1ccccc1N(CC(=O)Nc1ccccc1C(=O)O)S(C)(=O)=O,1.7,1.6,25.9,-14.0,-2.8
N#Cc1ccc(-c2cccnc2)nc1SCc1ccc(Cl)cc1Cl,-1.6,3.8,5.5,-35.2,-0.2
Cn1ccnc1C1CCCCN1Cc1nc(-c2ccc3c(c2)OCO3)no1 (stereo not given),.,3.1,.,.,.
Cc1ccc(C(=O)N2NC(c3ccccc3F)C3C(=O)N(c4cccc(C)c4)C(=O)C32)cc1 (stereo not given),.,2.0,18.5,13.4,1.0
Cc1ccc(CC(=O)NCCS(=O)c2ccc(C)cc2)cc1 (stereo not given),.,2.2,.,.,.
CCSC1=N/C(=C\c2ccccc2)C(=O)N1c1ccc(OC)cc1,.,10.2*,.,.,.
COc1ccccc1CC(=O)Nc1cc2oc3ccccc3c2cc1OC,.,4.6,23.4,-26.1,-11.2
O=C(Nc1cccc(C(=O)N2CCOCC2)c1)c1cncc(Br)c1,-0.6,0.3,38.1*,0.7,-9.3
O=C(CNc1ccc(C(F)(F)F)cc1[N+](=O)[O-])OCC(=O)c1ccccc1,2.4,11.2*,3.1,-47.9,-5.7
Cc1nc(SCC(=O)NC(=O)NCCC(C)C)c2c(-c3cccs3)csc2n1,-3.9,4.0,6.6,-9.8,6.2
CCOC(=O)c1[nH]c2ccc(Br)cc2c1NC(=O)CCN1CCCC(C)(C)C1,-2.7,0.1,8.4,-59.0,-1.2
COc1cc(Cl)c(C)cc1NC(=O)c1cccc(OC)c1OC,.,10.3*,.,.,.
CCOc1cc(/C=N/NC(=O)CNc2ccc(C)cc2)ccc1OC(=O)c1ccccc1,174.5*,2.1,10.1,-28.2,-7.4
O=C(NCCN1CCOCC1)C1CCN(S(=O)(=O)N2CCCC2)CC1,.,0.4,.,.,.
Cc1cccc2c3nc4ccccc4nc3n(CCCN3C(=O)c4ccccc4C3=O)c12,-10.0,-0.4,7.8,18.5,-3.3
Cc1ccc2c(c1)C(O)(CC(=O)c1ccc(C)s1)C(=O)N2 (stereo not given),.,0.3,.,.,.
SMILES,Phagocytosis inh,RAM network inh,Measles CPE,BB579 growth dn,Yeast lifespan up
Cc1cc(OCC(=O)Nc2ccc(F)c(F)c2)nc(C(C)C)n1,.,0.3,11.8,-63.0,1.4
CCC(=O)N(Cc1ccco1)c1nc(-c2ccc(OC)cc2)cs1,.,10.0*,8.1,-48.2,.
Cn1c(CC(=O)Nc2ccc(Cl)c(Cl)c2)nnc1SCC(=O)NCc1ccccc1,.,1.7,.,.,.
Clc1cccc(Cl)c1CO/N=C/c1c(-c2ccccc2)nc2n1CCS2,.,4.5,24.7,-7.5,-9.5
CN(c1ccccc1)S(=O)(=O)c1cccc(C(=O)OCC(=O)NCc2ccc3c(c2)OCO3)c1,-6.6,10.3*,12.2,-33.8,5.3
CC(=O)c1cccc(NC(=O)C(CC(C)C)NC(=O)C2CCCCC2)c1 (stereo not given),.,-0.8,.,.,.
Cn1c(=O)c(NCCO)c2c3c(cccc31)C(=O)c1ccccc1-2,-0.9,0.0,7.2,-38.9,0.6
O=C(O)CNC(=O)/C(=C\c1ccc2c(c1)OCO2)NC(=O)c1ccc(Br)cc1,.,1.7,.,.,.
Cc1noc(C)c1C(=O)OCC(=O)Nc1cc(Cl)ccc1Oc1ccccc1,-0.8,11.4*,2.0,-65.5,-0.8
COc1ccc(CC(=O)NC(=S)Nc2ccc(S(N)(=O)=O)cc2)cc1,-12.4,0.8,2.9,-28.3,1.9
CCOC(=O)N1CCC(n2c(SCC(=O)NCCc3ccc(S(N)(=O)=O)cc3)nc3ccccc3c2=O)CC1,.,0.9,.,.,.
O=C(NCCc1ccccn1)c1cc(-c2cccc3ccccc23)nc2ccccc12,12.4,3.0,15.9,-37.9,28.1*
COc1ccc(C(=O)NCC(C)(C)SCc2c(C)cc(C)cc2C)cc1,-1.9,9.3*,29.8,-61.4,-6.4
CC(=O)NS(=O)(=O)c1ccc(NC(=O)CC(C)c2ccccc2)cc1 (stereo not given),.,0.4,.,.,.
CCNc1cc2oc(=O)c(CN3CCOCC3)c(C)c2cc1C,-0.9,2.4,42.9*,-4.8,-25.4
O=C(CN1C(=O)/C(=C\C=C\c2ccccc2)SC1=S)Nc1ccc(F)cc1,-2.2,9.7*,4.8,-27.6,5.0
COC(=O)CCS(=O)(=O)c1nc(-c2ccccc2)cc(C(F)(F)F)n1,-0.5,-1.4,-0.7,-8.1,76.8*
CCCCCCCCCCCCCCCC[n+]1ccc(/C=N/O)cc1,7.8,1.6,0.2,99.6*,-12.8
CC1CCN(C(=O)C(C)Sc2nc(-c3ccccc3)cc(C(F)(F)F)n2)CC1 (stereo not given),0.2,8.8*,3.2,-16.0,3.6
Cc1ccc(Sc2nc3c(c(=O)[nH]c(=O)n3C)n2CCc2ccccc2)cc1,-0.5,3.4,25.5,-14.1,-7.3
CCc1ccc(/C=C/C(=O)c2ccc(S(=O)(=O)N(C)C)cc2)cc1,3.5,4.0,6.4,-31.6,2.4
O=C(NCCOc1ccc(F)cc1)c1ccccc1SCc1ccccc1,-12.5,9.5*,3.6,-34.1,7.4
COc1cc(COCC(O)CN2CCOCC2)cc(OC)c1OC (stereo not given),3.7,0.2,32.1*,-5.8,-2.9
CCOC(=O)c1c(/N=C/c2cc([N+](=O)[O-])ccc2O)sc(C)c1C,-8.6,-1.2,22.5,61.4*,-2.3
COc1ccc(NC(=O)c2oc3ccccc3c2NC(=O)c2ccco2)c(OC)c1,.,1.8,5.1,-29.9,-15.7
COc1cc2cc(CN(Cc3cccs3)C(=S)Nc3cccc(C)c3)c(=O)[nH]c2cc1OC,-12.0,8.9*,11.2,-33.0,6.9
Cc1nc2c3ccccc3nc(NNC(=O)CCC(=O)NCCC(C)C)n2n1,-0.5,9.2*,19.7,-18.3,-0.2
Cc1cc2nc(CSc3ccc(Cl)cc3)cc(=O)n2[nH]1,.,1.5,.,.,.
CC1(NC(=O)C2CCCCC2)CCS(=O)(=O)C1 (stereo not given),.,2.5,.,.,.
CCN(CC)S(=O)(=O)c1cccc(-c2nnc(-c3ccc(C)cc3)o2)c1,-2.3,6.7,15.4,-30.1,-11.4
